Experimental data taken from PMC2859091 (Journal of natural products, 2010).

Key:
[1] = test system: Pseudomonas aeruginosa (ATCC 27853); assay: Antimicrobial assay, P. aeruginosa; format: cell-based; details: at the concentrations tested
[2] = test system: Candida albicans (ATCC 44506); assay: Antimicrobial assay, C. albicans; format: cell-based; details: at the concentrations tested
[3] = test system: DLD-1 human colorectal adenocarcinoma; assay: Cytotoxicity; format: cell-based
Method in brief: (§1)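 Test compound assessed for effect on proliferation of human PANC-1 pancreatic carcinoma and DLD-1 colorectal adenocarcinoma cells, both lines obtained from ATCC. The procedure follows a previously described protocol. Each sample was assayed at least three times to derive the final value.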

[4] = test system: PANC-1 pancreatic carcinoma; assay: Cytotoxicity; format: cell-based, human
Method in brief: as §1

[5] = test system: NCI/ADR-Res (multi drug resistant ovarian cancer cell line); assay: Cytotoxicity; format: cell-based, human; details: at a concentration of 5.2 µM
[6] = target: MCL-1 binding to Bak (Homo sapiens, UniProt Q07820); assay: MCL-1 assay
MCL-1 binding to Bak, sequence (Q07820 whole entry): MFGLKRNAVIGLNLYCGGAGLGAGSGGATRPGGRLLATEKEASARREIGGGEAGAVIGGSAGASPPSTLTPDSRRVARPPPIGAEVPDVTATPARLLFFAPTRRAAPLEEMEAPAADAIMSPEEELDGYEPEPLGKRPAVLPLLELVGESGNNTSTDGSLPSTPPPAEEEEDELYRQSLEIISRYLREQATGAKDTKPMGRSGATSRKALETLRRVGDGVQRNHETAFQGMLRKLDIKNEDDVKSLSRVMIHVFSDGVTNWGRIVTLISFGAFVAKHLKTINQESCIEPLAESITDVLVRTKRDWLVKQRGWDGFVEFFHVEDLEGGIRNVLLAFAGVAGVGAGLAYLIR

Structure (SMILES)	activity against Pseudomonas aeruginosa [1]	activity against Candida albicans [2]	inhibitory activity against DLD-1 ([3]; at a concentration of 6.4 µM)	inhibitory activity against PANC-1 ([4]; at a concentration of 6.4 µM)	inhibitory activity against NCI/ADR-Res [5]	inhibition of MCL-1 binding to Bak (in words) [6]	inhibitory activity against DLD-1 ([3]; at a concentration of 5.2 µM)	inhibitory activity against PANC-1 ([4]; at a concentration of 5.2 µM)
CCC[C@@H](O)Cc1c(Br)c(O)c2c(=O)c3c(O)cc(O)c4c5c(O)cc(O)c6c(=O)c7c(O)c(Br)c(C[C@H](C)O)c8c1c2c(c34)c(c65)c78 [Gymnochrome E, 1,6,8,10,11,13-hexahydroxy-2,5-dibromo-3-(2-hydroxypropyl)-4-(2-hydroxypentyl)-phenanthroperylene-7,14-quinone]	did not show activity	did not show activity	did not show significant inhibitory activity	did not show significant inhibitory activity				
CCC[C@@H](O)Cc1c(Br)c(O)c2c(=O)c3c(O)c(Br)c(O)c4c5c(O)c(Br)c(O)c6c(=O)c7c(O)c(Br)c(C[C@H](O)CCC)c8c1c2c(c34)c(c65)c78 [Gymnochrome F, 1,6,8,10,11,13-hexahydroxy-2,5,9,12-tetrabromo-3,4-(2-hydroxypentyl)-phenanthroperylene-7,14-quinone]	did not show activity	did not show activity			did not show significant inhibitory activity	moderate inhibitor	did not show significant inhibitory activity	did not show significant inhibitory activity
